HDAC3 inhib: inhibitors of human histone deacetylase 3 | recombinant HDAC3, fluorogenic peptide/trypsin coupled, fluorescence | 320,000 tested, 0.15% active | inhibition, % at 8.3 µM; in the data active = inhibition above about 26%, passing the limit was not always enough; inconclusive = no clear call, values can overlap the other calls
ALR H2O2 inh: blocks human ALR sulfhydryl oxidase activity; purified ALR, DTT oxidation, H2O2 HRP-luminol luminescence; inhibition, % (no concentration beside the values); 290,000 tested, 3.8% active; AID 485317;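 active = mean replicate inhibition above about 79%, with every replicate also reaching it, limit read from the data; inconclusive = only one of the two criteria met; inactive = mean below limit and not every replicate reaching it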
FAS TE block: inhibitors of human fatty acid synthase thioesterase domain. P49327. recombinant FAS-TE, OMFH fluorogenic substrate, fluorescence endpoint. inhibition, % at 15 µM. 360,000 tested, 0.67% active. AID 602261;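 active = compounds whose normalised, plate-corrected inhibition of enzyme fluorescence in the single-dose primary screen is 50% or more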;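 also: 0% = DMSO with enzyme and 100% = substrate without enzyme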
UCH37 DUB inh: inhibitors of human deubiquitinating enzyme UCH37; purified proteasome/UCH37, Ub-AMC cleavage fluorescence; inhibition, % (test concentration not listed); 330,000 tested, 0.33% active; AID 588478;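 active = mean inhibition over replicate wells above about 20%, limit read from the data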;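 also: 0% = compound-free wells with enzyme and 100% = wells lacking proteasome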
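Material: human UCH37 enzyme supplied as purified proteasome complex. Measure: % inhibition of Ub-AMC cleavage fluorescence. Medium: pH 7.4 Tris-HCl (50 mM) with ovalbumin, ATP-MgCl2, DTT. Times: 30 min preincubation with enzyme, 25 min cleavage at room temperature. Detection: AMC fluorescence intensity at 355/460 nm.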
Rtt109 Vps75: blocks Candida albicans Rtt109/Vps75 acetyltransferase activity; purified Rtt109/Vps75, ThioGlo CoA-SH fluorescence, 4 h; Q5AAJ8; inhibition, % at 34.9 µM; 330,000 tested, 0.16% active;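 active = inhibition of at least 50% in every replicate; inconclusive = best replicate reaches 50% inhibition but some replicates fall short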
Target sequence (Q5AAJ8 whole entry, looked up): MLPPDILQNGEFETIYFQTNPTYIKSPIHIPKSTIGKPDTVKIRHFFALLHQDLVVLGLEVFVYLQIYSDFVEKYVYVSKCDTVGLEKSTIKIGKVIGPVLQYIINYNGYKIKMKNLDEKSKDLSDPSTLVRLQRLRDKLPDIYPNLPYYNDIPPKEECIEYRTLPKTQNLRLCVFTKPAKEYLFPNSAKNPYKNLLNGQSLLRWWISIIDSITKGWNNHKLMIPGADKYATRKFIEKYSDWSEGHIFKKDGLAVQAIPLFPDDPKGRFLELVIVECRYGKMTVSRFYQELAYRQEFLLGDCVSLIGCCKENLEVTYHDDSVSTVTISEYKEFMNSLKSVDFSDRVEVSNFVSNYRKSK
PfM18AAP inh-1: PfM18AAP enzyme inhibition; recombinant PfM18AAP, H-Glu-NHMec fluorogenic cleavage; inhibition, % at 7.35 µM; 290,000 tested, 1.2% active; AID 1822;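 active = inhibition above the campaign mean inhibition over all tested compounds plus 3 SD, cut at about 28% in these data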;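 also: 0% = plate median of test compound wells and 100% = 2 mM ZnCl2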
PfM18AAP inh-2: PfM18AAP inhibition, confirmation | recombinant PfM18AAP, H-Glu-NHMec fluorogenic cleavage | inhibition, % at 7.35 µM | AID 2170 | 2,400 tested, 28% active | shares compounds with PfM18AAP inh-1;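 active = mean inhibition over replicate wells above the hit cutoff set for the earlier primary screen, cut at about 29% in these data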;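 also: 0% = median of test compound wells and 100% = 2 mM ZnCl2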
CTSL1 confirm: Cathepsin L (human) inhibition, confirmation; shares compounds with PfM18AAP inh-1; purified cathepsin L1, Z-Leu-Arg-MCA fluorescence; inhibition, % at 5.96 µM; 2,400 tested, under 10 active; AID 2178;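 active = average inhibition across replicates above the hit cutoff set in the earlier primary screen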;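 also: 0% = median of test compound wells and 100% = Z-Phe-Ala-diazomethylketone 1 µM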
An asterisk follows results filed as active; ? = inconclusive; nt = no result shown. This is a sample that favours compounds with a hit; in the whole collection about 4.6% have one here.

SMILES	HDAC3 inhib	ALR H2O2 inh	FAS TE block	UCH37 DUB inh	Rtt109 Vps75	PfM18AAP inh-1	PfM18AAP inh-2	CTSL1 confirm
COc1cccc(C=NNc2nc3ccccc3[nH]2)c1O	nt	nt	nt	5	nt	nt	nt	nt
Cc1cc(C=NNC(=O)c2cccc(F)c2)c(C)n1-c1ccccc1	nt	nt	nt	-1	nt	nt	nt	nt
CN(C)C=Nc1nc2ncc(-c3ccc(Cl)cc3)c(N=CN(C)C)n2n1	nt	nt	nt	-2	nt	nt	nt	nt
Nc1ccc([N+](=O)[O-])cc1C(=O)NNC(=O)c1ccco1	9	3	-2	11	-2	33*	14	3
O=C(NNc1ccc([N+](=O)[O-])cc1)c1ccco1	-2	99*	-6	11	8	69*	45*	4
COc1ccc(-c2cn[nH]c2-c2ccc(O)cc2O)cc1OC	-5	74	-23	5	nt	21	nt	nt
CCOc1ccc2[nH]cc(C(=O)O)c(=O)c2c1	-2	1	-10	-3	4	51*	-36	1
Cc1ccc(C(=O)Nn2cnnc2)cc1[N+](=O)[O-]	-1	3	-6	2	-6	43*	39*	-5
O=[N+]([O-])c1ccc(O)c(C=NNc2ncnc3c2cnn3-c2ccccc2)c1	nt	nt	nt	4	nt	nt	nt	nt
CCOC(=O)Cn1nc(C)c(-c2ccccc2)c1N	7	36	-14	6	nt	0	nt	nt
COc1ccc(S(=O)(=O)NNc2nc(C)cc(C)n2)cc1[N+](=O)[O-]	0	-2	1	4	-1	62*	39*	-4
Cc1nn(-c2ccccc2)c2nc(N)c(C#N)c(-c3ccc(O)c(O)c3)c12	2	5	9	-29	-6	70*	48*	0
CC(=O)C1=C(O)C(=O)N(c2ccc(S(N)(=O)=O)cc2)C1c1cccc([N+](=O)[O-])c1 (stereo unspecified)	2	-7	-4	10	10	4	nt	nt
Cc1ccc(C)c(S(=O)(=O)NN=Cc2cccnc2)c1	nt	nt	nt	5	nt	nt	nt	nt
NS(=O)(=O)c1ccc(NC(=S)NCc2ccc(Cl)cc2)cc1	-2	2	6	2	-6	35*	11	2
O=C(Cc1cnn(-c2ccccc2)c1)c1ccc(O)c(O)c1O	6	100*	-2	8	?	38*	11	-10
COc1ccc(C2c3[nH]c4ccccc4c3C[C@H]3C(=O)N(CCCO)CC(=O)N23)cc1OC (stereo partly specified)	-10	-10	-4	6	0	2	nt	nt
CC(CCc1ccccc1)=NNC(=O)c1ccc(CN2CCOCC2)cc1	nt	nt	nt	2	nt	nt	nt	nt
Cc1ccc(-c2cc(C(=O)NN=Cc3ccc(F)cc3)n[nH]2)o1	nt	nt	nt	3	nt	nt	nt	nt
CC12CC(NC(=O)N1c1cccc(C(=O)Nc3ncn[nH]3)c1)c1ccccc1O2 (stereo unspecified)	1	-1	-7	-2	-17	43*	50*	-7
CCC(NC(C)C)C(O)c1ccc(O)c(O)c1 (stereo unspecified)	-2	92*	-4	2	-4	52*	10	-4
COC(=O)c1cc(C(=O)Nn2cnnc2)cc([N+](=O)[O-])c1	2	-4	-5	4	5	63*	73*	1
Fc1ccccc1C=NNc1nn[nH]n1	nt	nt	nt	2	nt	nt	nt	nt
CCCCCn1cnc2c(=S)nc(N)[nH]c21	nt	nt	-6	10	8	41*	-19	5
O=C(Nc1nc(=O)c2ccccc2s1)c1ccccc1	0	-1	-10	4	0	43*	-56	-8
SMILES	HDAC3 inhib	ALR H2O2 inh	FAS TE block	UCH37 DUB inh	Rtt109 Vps75	PfM18AAP inh-1	PfM18AAP inh-2	CTSL1 confirm
NC(=O)c1c(NC(=O)C2CC=CCC2C(=O)O)sc2c1CCCCC2 (stereo unspecified)	3	9	-4	2	-1	40*	-19	-2
CCNC(=S)NN=Cc1ccco1	nt	nt	nt	5	nt	nt	nt	nt
CC(Cn1nnc([N+](=O)[O-])n1)=NNC(=O)c1ccc(Cl)c(Cl)c1	nt	nt	nt	3	nt	nt	nt	nt
CN=C1SC(CC(=O)Nc2ccc(F)cc2F)C(=O)N1N=C(C)c1cccc(OCC(=O)O)c1 (stereo unspecified)	nt	nt	nt	1	nt	nt	nt	nt
O=[N+]([O-])c1ccc(O)c(C=Nn2c(-c3ccccc3)n[nH]c2=S)c1	nt	nt	nt	11	nt	nt	nt	nt
COC(=O)c1ccc(CON=Cc2ccccc2OC)cc1	nt	nt	nt	1	nt	nt	nt	nt
O=C1C(=O)c2ccccc2C(O)=C1c1ccccc1F	2	-11	2	9	-2	-10	nt	nt

Screening data (PubChem BioAssay)
